A selection: hits, their analogues and other compounds. The true share with any hit is near 2.4%.
MPTP inh: inhibitors of mitochondrial permeability transition pore. isolated mouse mitochondria, Ca2+ swelling absorbance, 30 min. inhibition, % at 10 µM. hit rate 1.4% among 360,000;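 active = inhibition of 50% or more, scaled per plate between neutral and stimulator controls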;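 also: 0% = DMSO wells given calcium and 100% = 1 mM EGTA wells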
Jurkat NFkB inh: inhibitors of the PMA/ionomycin-induced NF-kB reporter in Jurkat cells. PMA/ionomycin-induced NF-kB luciferase reporter, luminescence. inhibition, % at 4 µM. hit rate 0.53% among 330,000; in the data active = inhibition above about 50%
aDG glyco act: alpha-DG glycosylation activation | Pro5-aDG cells, alpha-DG glycosylation AlphaScreen (IIH6); 0% Pro5, 100% B10-LARGE cell signal | activation, % at 10 µM | hit rate 0.22% among 360,000 | AID 624168;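 active = activation of at least 8% versus controls, or a plate z-score of at least 8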;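 also: Pro5 are CHO cells carrying HIG-tagged alpha-DG that lacks glycosylation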
NR2E3 ag-1: human photoreceptor-specific nuclear receptor agonism. CHO-S Gal4-NCOR/VP16-NR2E3 two-hybrid, luciferase. inhibition of corepressor binding, % at 3.98 µM. Q9Y5X4. hit rate 0.35% among 360,000. AID 602229;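 active = inhibition above the mean of all tested compounds plus 3 SD, cut at about 70% in these data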;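 also: 0% = DMSO with NR2E3 transfected cells and 100% = cells lacking NR2E3 construct; higher means lower luciferase signal from less NR2E3 corepressor binding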
Target sequence (Q9Y5X4 whole entry, looked up, the tested form may be a part): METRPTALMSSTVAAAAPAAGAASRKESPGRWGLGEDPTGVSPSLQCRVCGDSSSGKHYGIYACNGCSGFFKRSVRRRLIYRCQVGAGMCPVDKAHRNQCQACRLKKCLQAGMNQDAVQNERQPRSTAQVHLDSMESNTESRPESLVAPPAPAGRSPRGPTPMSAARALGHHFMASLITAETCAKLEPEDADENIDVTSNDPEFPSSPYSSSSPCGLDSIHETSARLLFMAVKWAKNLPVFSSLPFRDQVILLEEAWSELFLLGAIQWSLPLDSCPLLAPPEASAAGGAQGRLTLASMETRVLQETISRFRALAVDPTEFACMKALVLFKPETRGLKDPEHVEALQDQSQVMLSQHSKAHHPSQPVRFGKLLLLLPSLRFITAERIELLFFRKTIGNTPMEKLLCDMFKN
NR2E3 ag-2: activates human photoreceptor nuclear receptor NR2E3 | hit rate 0.12% among 320,000 | inhibition of corepressor binding, % at 4.78 µM | GST-NR2E3/biotin-RetCOR TR-FRET, 1536-well | AID 2300;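 active = percent inhibition above the cutoff of mean plus 3 SD of all tested compounds, set per screening campaign, cut at about 20% in these data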;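 also: 0% = DMSO wells and 100% = biotin wells as full block of FRET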
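System: GST-tagged NR2E3 plus biotinylated RetCOR corepressor; Buffer or medium: pH 7.5 Tris-based buffer; Probe or stimulus: RetCOR corepressor, biotinylated, 7 nM; Doses: compound at 4.8 µM, single dose; Schedule: 5 h incubation at 4 °C; Technique: time-resolved FRET; Evaluation: percent inhibition of TR-FRET ratio; Replication: one well per compound, singlicate testing.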
697 NFkB inh: inhibitors of the PMA/ionomycin-induced NF-kB reporter in 697 B cells; inhibition, % at 4 µM; hit rate 0.33% among 330,000; 697 B-cell NF-kB luciferase reporter, 16 h; in the data active = inhibition above about 35%
Jurkat NFkB conf: lowers PMA/ionomycin-induced NF-kB signal in Jurkat cells; shares compounds with Jurkat NFkB inh; Jurkat NF-kB luciferase, 16 h; inhibition, % at 4 µM; hit rate 27% among 2,700;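 active = inhibition reaching about 45% at 4 µM in either replicate, limit read from the data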;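 also: plate controls were PMA/ionomycin stimulated DMSO wells for no effect and unstimulated DMSO wells for full effect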
* hit, by the source's call.

For Cc1cc(C(=O)Nc2ccc3c(c2)OCCO3)ccc1[N+](=O)[O-] the results were MPTP inh 0, Jurkat NFkB inh -160, aDG glyco act 0, NR2E3 ag-1 -118, NR2E3 ag-2 1, 697 NFkB inh -72 and Jurkat NFkB conf -82.
CCOc1ccc(NC(=O)Cn2cc(C(C)=O)c3ccccc32)cc1 was read as MPTP inh 1, Jurkat NFkB inh 25, aDG glyco act 0, NR2E3 ag-1 -9, NR2E3 ag-2 0 and 697 NFkB inh -10.
Screening CCOc1ccc2nc3cc(NCc4ccc(OC)cc4)ccc3c(N)c2c1 returned MPTP inh 2, Jurkat NFkB inh 100*, aDG glyco act 0, NR2E3 ag-1 5, NR2E3 ag-2 -3, 697 NFkB inh -29 and Jurkat NFkB conf 15.
`O/C(=C\c1ccc2ccccc2n1)c1ccc(O)cc1O` gave MPTP inh 1, Jurkat NFkB inh -170, aDG glyco act -1, NR2E3 ag-1 -91, NR2E3 ag-2 -4, 697 NFkB inh -186 and Jurkat NFkB conf -15.
For COc1ccc(C(=O)Oc2c(C)occc2=O)cc1OC the results were MPTP inh 3, Jurkat NFkB inh 6, aDG glyco act 0, NR2E3 ag-1 10, NR2E3 ag-2 2 and 697 NFkB inh 14.
CCCCN(C)CC(O)Cn1cc(/C=C/C(=O)c2cccs2)c2ccccc21 (stereo not given) was read as MPTP inh 0, aDG glyco act 2, NR2E3 ag-1 -9 and NR2E3 ag-2 2.
For O=C(c1ccc2c3n(nc2c1)-c1ccc(Cl)cc1CO3)N1CCCCC1 the results were MPTP inh 1, Jurkat NFkB inh -89, aDG glyco act 0, NR2E3 ag-1 -88, NR2E3 ag-2 0 and 697 NFkB inh -74.
Screening Cc1cc(C)c2ccc(N)nc2c1O returned MPTP inh 0, Jurkat NFkB inh 52*, aDG glyco act -1, NR2E3 ag-1 29, NR2E3 ag-2 2, 697 NFkB inh -2 and Jurkat NFkB conf 14.
Screening O=C(CSc1ccccc1)Nc1ccc(-c2nc3ccccc3[nH]2)cc1 returned MPTP inh 0, Jurkat NFkB inh -123, aDG glyco act 0, NR2E3 ag-1 -69, NR2E3 ag-2 -1 and 697 NFkB inh -125.
Screening COc1ccc(S(=O)(=O)NCc2ccccn2)cc1NC(=O)c1ccccc1C returned MPTP inh 1, Jurkat NFkB inh 55*, aDG glyco act 0, NR2E3 ag-1 19, NR2E3 ag-2 -2, 697 NFkB inh -35 and Jurkat NFkB conf 15.
`Cn1cc(CN2CCN(c3ccc(Cl)cn3)CC2)c(-c2ccccc2F)n1` gave MPTP inh 3, Jurkat NFkB inh -7, aDG glyco act 0, NR2E3 ag-1 -2, NR2E3 ag-2 3 and 697 NFkB inh 8.
`CC(C)(C)c1csc(Sc2ccc([N+](=O)[O-])cn2)n1` gave MPTP inh 2, Jurkat NFkB inh 81*, aDG glyco act 0, NR2E3 ag-1 30, NR2E3 ag-2 -2, 697 NFkB inh 4 and Jurkat NFkB conf 40.
Screening CC(C)(C)OC(=O)NCc1ccc(NC(=O)c2nc[nH]c2C(=O)NCCNC(=O)c2[nH]cnc2C(=O)Nc2ccc(CNC(=O)OC(C)(C)C)cc2)cc1 returned MPTP inh 2, Jurkat NFkB inh 62*, aDG glyco act 0, NR2E3 ag-1 3, 697 NFkB inh 15 and Jurkat NFkB conf 35.
Screening COc1ccccc1NC(=O)c1oc2ccccc2c1NC(=O)c1cc(OC)c(OC)c(OC)c1 returned MPTP inh 0, Jurkat NFkB inh 64*, aDG glyco act 0, NR2E3 ag-1 -19, NR2E3 ag-2 0, 697 NFkB inh -20 and Jurkat NFkB conf 13.
`COc1ccc(N=C2S/C(=C\c3ccc(Cl)c([N+](=O)[O-])c3)C(=O)N2CCN(C)C)cc1` gave MPTP inh -2, Jurkat NFkB inh 51*, aDG glyco act 0, NR2E3 ag-1 -12, NR2E3 ag-2 -6, 697 NFkB inh 4 and Jurkat NFkB conf 12.
For COc1ccccc1C(=O)NCCC(=O)Nc1nc2ccccc2[nH]1 the results were MPTP inh 0, Jurkat NFkB inh -8, aDG glyco act 0, NR2E3 ag-1 31, NR2E3 ag-2 -1 and 697 NFkB inh 6.
CC1Cc2ccccc2N1C(=S)NC(=O)c1cccc(Br)c1 (stereo not given) was read as MPTP inh -5, Jurkat NFkB inh 12, aDG glyco act 0, NR2E3 ag-1 26, NR2E3 ag-2 -2 and 697 NFkB inh -45.
`COc1ccc(Nc2nc3ccccc3c(=O)s2)c(OC)c1` gave MPTP inh -4, Jurkat NFkB inh 2, aDG glyco act 0, NR2E3 ag-1 -5, NR2E3 ag-2 -2 and 697 NFkB inh 2.
Screening Cc1ccc(C(=O)NC(C(=O)NC2CCCC2)c2ccccc2)cc1 (stereo not given) returned MPTP inh 0, Jurkat NFkB inh 2, aDG glyco act 0, NR2E3 ag-1 -30, NR2E3 ag-2 4 and 697 NFkB inh 3.
`CC1(c2ccc(OC(F)F)cc2)NC(=O)N(CC(=O)Nc2ccc(Cl)cc2F)C1=O` (stereo not given) gave MPTP inh 0, Jurkat NFkB inh 2, aDG glyco act 0, NR2E3 ag-1 3, NR2E3 ag-2 2 and 697 NFkB inh 23.
For Oc1ccc(-c2csc(Nc3ccccn3)n2)cc1 the results were MPTP inh 0, Jurkat NFkB inh -121, aDG glyco act 0, NR2E3 ag-1 -120, NR2E3 ag-2 1 and 697 NFkB inh -175.
For CCc1nc2ccc(C(=O)N(CC)CCN(C)C)cn2c1N(C=O)CCC(C)C the results were MPTP inh 0, aDG glyco act 0 and NR2E3 ag-1 3.
`Cc1ccc(NC(=O)CNC2CCS(=O)(=O)C2)cc1C` (stereo not given) gave MPTP inh 0, aDG glyco act 0 and NR2E3 ag-1 14.
CCOC(=O)CNc1nc(Cl)nc(NC(C)(C)C)n1 was read as MPTP inh 0, Jurkat NFkB inh -9, aDG glyco act 0, NR2E3 ag-1 -6, NR2E3 ag-2 4 and 697 NFkB inh 10.
For CCn1c2ccccc2c2cc(NC(=O)CSc3nnc(-c4ccc(OC)cc4)n3N)ccc21 the results were MPTP inh 0, Jurkat NFkB inh -64, aDG glyco act -1, NR2E3 ag-1 6, NR2E3 ag-2 3 and 697 NFkB inh -35.
Cc1cc2nc3ccc(N(C)C)cc3nc2cc1N was read as MPTP inh 8, Jurkat NFkB inh -5, aDG glyco act 0, NR2E3 ag-1 -143, NR2E3 ag-2 -24 and 697 NFkB inh -4.
Screening Cc1ccc(-c2nnc(SCc3ccccc3F)o2)cc1 returned MPTP inh 1, Jurkat NFkB inh -165, aDG glyco act 0, NR2E3 ag-1 -191, NR2E3 ag-2 2, 697 NFkB inh -149 and Jurkat NFkB conf -72.
